Laboratory results reported in ChEMBL document CHEMBL3425440, “ent-Kaurane Diterpenoids from Chinese Liverworts and Their Antitumor Activities through Michael Addition As Detected in Situ by a Fluorescence Probe” (J Med Chem, 2015).
Activity calls are given as the source filed them. No cut-off for these calls is given here.

Experiments:
[1] = Cytotoxicity against human RWPE1 cells assessed as cell viability after 24 hrs by MTT assay; assay type: cell-based; details: RWPE-1, 24 h
How it was run: (§1)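 Cells grown to about 50−70% confluence at 37 °C, 5% CO2, then exposed to compounds 24 h (DMSO vehicle control, cisplatin positive control). MTT (5 mg/mL stock) added for 4 h, formazan dissolved in DMSO, absorbance read at 570 nm. IC50 derived from percent viability; at least three independent experiments, mean ± SD.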

PC-3 [2] = assay: Reduction in glutathione level in human PC3 cells at 6 uM preincubated for 4 hrs followed by fluorescence probe addition by 3-azido-7-(diethylamino)-2H-chromen-2-one fluorescence probe-based confocal microscopic analysis; assay type: functional, cell-based; details: TDE = time-dependent effect
How it was run: (§2)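 PC3 cells on glass coverslips treated with compound for 4 h (5 μM NEM as thiol-scavenger control), fixed in cold methanol/acetone (1:1) for 5 min. Stained with 30 μM azidocoumarin probe, which fluoresces on reaction with thiols, for 1 h at room temperature in the dark. Mean cellular fluorescence quantified by confocal microscopy; mean ± SD.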

[3] = Cytotoxicity against human HL60 cells assessed as cell viability after 24 hrs by MTT assay; assay type: functional, cell-based; details: HL-60, 24 h; how it was run: as §1
PC-3 [4] = assay: Induction of reactive oxygen species formation in human PC3 cells at 6 uM after 4 hrs by DCFH-DA staining-based flow cytometric analysis in presence of antioxidant N-acetylcysteine; assay type: functional, cell-based
How it was run: (§3)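 PC3 cells exposed to 6 μM compound for 4 h, with optional 5 mM NAC added 1 h beforehand. Loaded with 10 μM DCFH-DA at 37 °C for 30 min, washed, resuspended in PBS and read at once by flow cytometry. ROS expressed as ratio relative to control; Student's t test.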

[5] = Cytotoxicity against human PC3 cells assessed as cell viability after 24 hrs by MTT assay; assay type: functional, cell-based; details: PC-3, 24 h; how it was run: as §1
MDA-MB-231 = assay: Cytotoxicity against human MDA-MB-231 cells assessed as cell viability after 24 hrs by MTT assay; assay type: functional, cell-based; details: MDA-MB-231, 24 h; how it was run: as §1
NCI-H1299 = assay: Cytotoxicity against human NCI-H1299 cells assessed as cell viability after 24 hrs by MTT assay; assay type: functional, cell-based; details: NCI-H1299, 24 h; how it was run: as §1
PC-3 [6] = assay: Induction of reactive oxygen species formation in human PC3 cells at 6 uM by DCFH-DA staining-based flow cytometric analysis; assay type: functional, cell-based; details: TDE = time-dependent effect; how it was run: as §3
PC-3 [7] = assay: Reduction in total glutathione level in human PC3 cells at 6 uM by DNTB-based assay; assay type: functional, cell-based; details: TDE = time-dependent effect
How it was run: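 PC3 cells exposed to 6 μM compound for the indicated times, lysed by freeze–thaw in protein removal agent and supernatant collected. Total glutathione read with DTNB at 412 nm; GSSG read after masking GSH with 2-vinylpyridine; GSH taken as the difference. Expressed relative to control.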

PC-3 [8] = assay: Cytotoxicity against human PC3 cells assessed as decrease in cell viability at 6 uM after 24 hrs by MTT assay in presence of antioxidant N-acetylcysteine; assay type: functional, cell-based
How it was run: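 PC3 cells pretreated with 5 mM NAC for 1 h, then given 6 μM compound with or without the antioxidant for 24 h. Viability read by MTT (formazan in DMSO, absorbance at 570 nm). Mean ± SD.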

DU-145 = assay: Cytotoxicity against human DU145 cells assessed as cell viability after 24 hrs by MTT assay; assay type: functional, cell-based; details: DU-145, 24 h; how it was run: as §1
PC-3 [9] = assay: Reduction in glutathione level in human PC3 cells preincubated for 4 hrs followed by fluorescence probe addition measured after 1 hr by 3-azido-7-(diethylamino)-2H-chromen-2-one fluorescence probe-based confocal microscopic analysis; assay type: functional, cell-based; how it was run: as §2
K562 = assay: Cytotoxicity against human K562 cells assessed as cell viability after 24 hrs by MTT assay; assay type: functional, cell-based; details: K562, 24 h; how it was run: as §1
PC-3 [10] = assay: Reduction in glutathione level in human PC3 cells at 5 uM preincubated for 4 hrs followed by fluorescence probe addition measured after 1 hr by 3-azido-7-(diethylamino)-2H-chromen-2-one fluorescence probe-based confocal microscopic analysis; assay type: functional, cell-based; how it was run: as §2
PC-3 [11] = assay: Induction of apoptosis in human PC3 cells assessed as appearance of swelled/fused lysosomes at 8 uM after 2 hrs by LysoTracker Red and Hoechst 33342 staining-based confocal microscopic analysis; assay type: functional, cell-based
How it was run: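 PC3 cells given 8 μM compound for 2 h, then stained 30 min at 37 °C with 100 ng/mL LysoTracker Red and 10 μg/mL Hoechst 33342. Washed in PBS and imaged by confocal microscopy to assess lysosome swelling or fusion.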

PC-3 [12] = assay: Induction of apoptosis in human PC3 cells assessed as cathepsin B release from lysosome to cytosol at 8 uM measured over 48 hrs by Western blot analysis; assay type: functional, cell-based
How it was run: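 PC3 cells treated with 8 μM compound for the indicated times, lysed in RIPA buffer with protease inhibitors, protein quantified by BCA. Run on 12% SDS-PAGE, transferred to nitrocellulose, blocked in 5% milk/TBST. Probed overnight at 4 °C for cathepsin B with GAPDH loading control; ECL detection.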

[13] = Selectivity index, ratio of IC50 for human RWPE1 cells to IC50 for human PC3 cells; assay type: functional
[14] = Drug uptake in lysosome of human PC3 cells at 8 uM preincubated for 4 hrs followed by fluorescence probe addition measured after 1 hr by 3-azido-7-(diethylamino)-2H-chromen-2-one fluorescence probe-based confocal microscopic analysis; assay type: ADME, cell-based; details: pc-3, 1 h; how it was run: as §2
[15] = Cytotoxicity against human T24 cells assessed as cell viability after 24 hrs by MTT assay; assay type: functional, cell-based; details: T-24, 24 h; how it was run: as §1
[16] = Cytotoxicity against human SKOV3 cells assessed as cell viability after 24 hrs by MTT assay; assay type: functional, cell-based; details: SK-OV-3, 24 h; how it was run: as §1
LNCaP = assay: Cytotoxicity against human LNCAP cells assessed as cell viability after 24 hrs by MTT assay; assay type: functional, cell-based; how it was run: as §1
[17] = Cytotoxicity against human A172 cells assessed as cell viability after 24 hrs by MTT assay; assay type: functional, cell-based; details: A 172, 24 h; how it was run: as §1
[18] = Cytotoxicity against human SH-SY5Y cells assessed as cell viability after 24 hrs by MTT assay; assay type: functional, cell-based; how it was run: as §1
LoVo = assay: Cytotoxicity against human LoVo cells assessed as cell viability after 24 hrs by MTT assay; assay type: functional, cell-based; how it was run: as §1
[19] = Cytotoxicity against human Saos2 cells assessed as cell viability after 24 hrs by MTT assay; assay type: functional, cell-based; details: SAOS-2, 24 h; how it was run: as §1

| Compound | IC50 [1] | IC50 [3] | IC50 [5] | IC50 (MDA-MB-231) | IC50 (NCI-H1299) | IC50 (DU-145) | IC50 (K562) | IC50 [15] | IC50 [16] | IC50 (LNCaP) | IC50 [17] | IC50 [18] | IC50 (LoVo) | IC50 [19] | further results |
| --- | --- | --- | --- | --- | --- | --- | --- | --- | --- | --- | --- | --- | --- | --- | --- |
| C=C1C(=O)[C@@]23CC[C@H]4[C@@](C)(CCC[C@@]4(C)C(=O)OC)[C@@H]2CC[C@]1(O)C3 | 7 µM | 1.5 µM | 6.1 µM | 5.2 µM | 9.2 µM | 10.8 µM | 2.9 µM | – | – | – | – | – | – | – | Activity (PC-3 [2]): tde; Activity (PC-3 [4]): inactive; Activity (PC-3 [6]): tde; Activity (PC-3 [7]): tde; Activity (PC-3 [8]): inactive; Activity (PC-3 [9]): Dose-dependent effect |
| C=C1C(=O)[C@@]23CC[C@H]4[C@@](C)(CCC[C@@]4(C)C(=O)O)[C@@H]2CC[C@]1(O)C3 | 27 µM | 7.9 µM | 30.1 µM | 37.2 µM | 32.8 µM | 48.5 µM | 9.9 µM | – | – | – | – | – | – | – | Activity (PC-3 [10]): Active |
| C=C1C(=O)[C@@]23CC[C@H]4[C@@](C)(CCC[C@@]4(C)C(=O)OCCN4CCN(C)CC4)[C@@H]2CC[C@]1(O)C3 | 29.3 µM | 3 µM | 8.2 µM | 27.5 µM | 10.9 µM | 14.9 µM | 4.1 µM | – | – | – | – | – | – | – | Activity (PC-3 [11]): Active; Activity (PC-3 [12]): Active; Ratio IC50 [13]: 3.6; Drug uptake [14]: Active |
| C=C1[C@@H]2CC[C@H]3[C@]4(C)CCC[C@@](C)(CO)[C@H]4CC[C@]3(C2)[C@@H]1O | > 50 µM | > 50 µM | > 50 µM | > 50 µM | > 50 µM | > 50 µM | > 50 µM | > 50 µM | > 50 µM | > 50 µM | > 50 µM | > 50 µM | > 50 µM | > 50 µM | – |
| C[C@H]1C(=O)[C@@]23CC[C@@H]4[C@@](C)(CO)CCC[C@@]4(C)C2=CC[C@]1(O)C3 | > 50 µM | > 50 µM | > 50 µM | > 50 µM | > 50 µM | > 50 µM | > 50 µM | > 50 µM | > 50 µM | > 50 µM | > 50 µM | > 50 µM | > 50 µM | > 50 µM | – |
| C=C1[C@@H]2CC[C@H]3[C@]4(C)CCC[C@](C)(C(=O)O)[C@H]4CC[C@]3(C2)[C@@H]1OC(C)=O | > 50 µM | > 50 µM | > 50 µM | > 50 µM | > 50 µM | > 50 µM | > 50 µM | > 50 µM | > 50 µM | > 50 µM | > 50 µM | > 50 µM | > 50 µM | > 50 µM | – |
| C=C1C(=O)[C@@]23CC[C@@H]4[C@@](C)(C=O)CCC[C@@]4(C)C2=CC[C@]1(O)C3 | 12.7 µM | 4.4 µM | 11.4 µM | 21.6 µM | 12.2 µM | 11.6 µM | 6.3 µM | 5.9 µM | 7.4 µM | 9.5 µM | 4.4 µM | 4.2 µM | 9.3 µM | 7.3 µM | – |
| C=C1C(=O)[C@H]2C[C@]1(O)CC1=C2[C@]2(C)CCCC(C)(C)[C@H]2CC1 | 6.3 µM | 1.9 µM | 2.2 µM | 3.4 µM | 2.6 µM | 3.2 µM | 2.2 µM | 2.3 µM | 2.9 µM | 2.8 µM | 2.7 µM | 1.6 µM | 2.3 µM | 2.4 µM | Activity (PC-3 [10]): Active |
| C=C1[C@@H]2CC(=O)[C@H]3[C@]4(C)CCCC(C)(C)[C@H]4[C@@H](O)[C@@H](O)[C@]3(C2)[C@@H]1O | > 50 µM | > 50 µM | > 50 µM | > 50 µM | > 50 µM | > 50 µM | > 50 µM | > 50 µM | > 50 µM | > 50 µM | > 50 µM | > 50 µM | > 50 µM | > 50 µM | – |
| C=C1C(=O)[C@H]2C[C@]1(O)CC1=C2[C@]2(C)CCC[C@](C)(CO)[C@H]2CC1 | 18.6 µM | – | 8.2 µM | 10.4 µM | – | 9.4 µM | – | – | – | – | – | – | – | – | Activity (PC-3 [10]): Active |
| C[C@@H]1C(=O)[C@@]23CC[C@@H]4[C@@](C)(CO)CCC[C@@]4(C)C2=CC[C@]1(O)C3 | > 50 µM | > 50 µM | > 50 µM | > 50 µM | > 50 µM | > 50 µM | > 50 µM | > 50 µM | > 50 µM | > 50 µM | > 50 µM | > 50 µM | > 50 µM | > 50 µM | – |
